Source: PubChem BioAssay
Sampled rows, rich in hits. Any-hit rate of the full collection: about 1.4%.
ERp5 block – inhibitors of ERp5-driven insulin aggregation, primary screen, biochemical, turbidity, absorbance 650 nm, single point; 90 min; hit rate 0.05% among 350,000; Protein disulfide-isomerase A6 (Homo sapiens), Q15084; inhibition, % at 9.99 µM;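 active = mean replicate inhibition above about 25%, with every replicate also reaching it, limit read from the data, passing the limit was not always enough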
Target sequence (Q15084 whole entry, looked up): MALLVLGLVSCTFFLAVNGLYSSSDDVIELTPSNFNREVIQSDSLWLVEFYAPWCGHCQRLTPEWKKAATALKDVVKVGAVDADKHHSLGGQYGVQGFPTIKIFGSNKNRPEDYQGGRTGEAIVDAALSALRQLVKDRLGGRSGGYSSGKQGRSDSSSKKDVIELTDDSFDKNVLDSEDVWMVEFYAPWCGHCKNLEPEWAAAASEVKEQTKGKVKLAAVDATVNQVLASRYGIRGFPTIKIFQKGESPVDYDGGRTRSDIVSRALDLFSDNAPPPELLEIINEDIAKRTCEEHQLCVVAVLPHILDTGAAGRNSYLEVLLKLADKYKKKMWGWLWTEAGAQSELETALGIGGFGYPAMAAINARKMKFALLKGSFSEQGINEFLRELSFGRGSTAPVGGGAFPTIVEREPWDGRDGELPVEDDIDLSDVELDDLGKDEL
Env fusion inh – inhibitors of HIV-1 Env-driven cell-cell fusion, primary screen, HeLa-JRFL effector, CEM21 target cells, luciferase; inhibition, % at 12.3 µM; hit rate 1.1% among 360,000;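 active = mean replicate inhibition score of at least 50 and every replicate individually at or above 50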
FN deposit inh – inhibitors of fibronectin matrix deposition, primary screen, AH1F cells, Alexa488-fibronectin fluorescence, plate reader; AH1F fibroblasts, overnight; inhibition, % at 12.6 µM; hit rate 0.086% among 350,000;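 active = mean inhibition across replicates of 30% or more, regardless of how many single replicates reach that level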
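material = AH1F fibroblast monolayer depositing Alexa488-labelled fibronectin into matrix | amount = 10000 AH1F cells/well | buffer or medium = DMEM plus 2% serum, read in PBS | incubation = 1 h cell adhesion before compound, then overnight fibronectin incubation | detection = fluorescence at 485 nm excitation, 525 nm emission | evaluation = percent inhibition as loss of matrix-bound fibronectin fluorescence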
GSIS activator – GLuc luminescence reporter in INS-1E cells, primary screen for activators of glucose-dependent secretion of insulin | INS-1E GLuc reporter insulin secretion, 2-3 h | activation, % at 16.6 µM | hit rate 0.61% among 370,000 | AID 743287, 2014;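 active = lowest replicate activation of at least 40%, so every replicate reaches that level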
PDI inh – inhibitors of human PDI, primary screen, biochemical, turbidity, single point, plate reader; AID 588391, 2011; inhibition, % at 10 µM; hit rate 0.052% among 350,000; Protein disulfide-isomerase (Homo sapiens), P07237; PDI insulin aggregation turbidity, A650, 90 min;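 active = mean inhibition across replicates of 30% or more, whatever share of single replicates reach that level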
Numbers stand for hits; i = inactive; nt = no result given; [ ] = remark or other dose.

SMILES	ERp5 block	Env fusion inh	FN deposit inh	GSIS activator	PDI inh
COc1ccc(S(=O)(=O)Nc2ccc3c(c2)C(=O)N([C@@H](C)CO)C[C@H](C)[C@H](CN(C)Cc2ccc(Cl)c(Cl)c2)OCCCC[C@@H](C)O3)cc1	nt	i	nt	i	nt
COc1cccc(C(=O)OCCCOC(=O)c2cccc(OC)c2OC)c1OC	i	i	i	41.9	i
CCS(=O)(=O)N1CC2(C1)[C@@H](c1ccccc1)[C@H](CO)N2Cc1ccc(F)cc1	i	nt	i	i	nt
CCC(=O)N1[C@@H](CO)[C@H](c2ccccc2)C12CN(C(=O)c1cnccn1)C2	i	nt	nt	i	nt
CCCNC(=O)N(C)C[C@@H]1Oc2ncc(/C=C/c3ccccc3)cc2C(=O)N([C@@H](C)CO)C[C@H]1C	i	i	nt	i	nt
CN(CC(=O)NCCc1ccc(S(N)(=O)=O)cc1)CC(=O)Nc1ccccc1Cl	i	nt	i	nt	i
C[C@@H]1CN([C@@H](C)CO)C(=O)c2cc(C#CC3CC3)cnc2O[C@H]1CN(C)C(=O)c1ccc(F)cc1	i	i	nt	i	nt
COC(=O)[C@]1(C)N[C@H](CN(C)S(=O)(=O)c2ccc(F)cc2)[C@@H]2C(=O)N(Cc3ccccc3)C(=O)[C@@H]21	i	i	i	nt	i
O=C(NC(=S)Nc1ccc(N2CCCCC2)c(Cl)c1)c1ccc2c(c1)OCCO2	nt	70.4	i	i	i
C[C@@H]1CN([C@H](C)CO)C(=O)c2cc(NS(=O)(=O)c3ccc(Cl)cc3)ccc2O[C@@H]1CN(C)Cc1ccc(C(=O)Nc2ccccc2N)cc1	i	nt	nt	i	nt
COC(=O)[C@]12C[C@H](CC(=O)NCc3cccs3)C(=O)N(CCC3=CCCCC3)C1=C[C@H](C(C)(C)C)O[C@@H]2C	i	75.6	i	nt	nt
CCCc1cc(NCCN(C)C)n2c(nc3ccccc32)c1C#N	i	i	i	i	i
COc1ccc(S(=O)(=O)Nc2ccc3c(c2)C(=O)N([C@@H](C)CO)C[C@H](C)[C@@H](CN(C)Cc2ccc(Oc4ccccc4)cc2)O3)cc1	i	63.2[16.7 µM]	nt	i	nt
O=C(CSc1nc2ccccc2c(=O)n1-c1ccccc1F)Nc1ccc2c(c1)CCC2	i	i	31	i	i
NC(=S)N=Nc1c(O)n(Cc2ccccc2)c2ccccc12	i	i	i	i	i
CCOC(=O)c1c(N)c(C#N)c2n1CCCCC2	nt	nt	nt	nt	i
COc1ccc(CCCC(=O)NCCc2ccccc2)c(C)c1	i	89	i	i	i
Cc1cccc(N=C2NN=C(c3ccc4c(c3)OCCO4)CS2)c1	i	nt	nt	i	i
C[C@H](CO)N1C[C@H](C)[C@H](CN(C)C(=O)Nc2ccc(-c3ccccc3)cc2)OCc2ccccc2-c2c(n(C)c3ccccc23)C1=O	i	nt	i	i	nt
CCOC(=O)CN(Cc1sccc1C)C(=O)Nc1ccc(OC)cc1OC	nt	nt	nt	42	i
CCOC(=O)CCCCCC(=O)Nc1ccc2c(c1)CC(=O)N([C@H](C)CO)C[C@H](C)[C@H](CN(C)S(=O)(=O)c1ccc(OC)cc1)O2	i	95.7	i	i	i
O=C(Nc1ccc(Cl)cc1)OCCn1nnnc1C(c1ccccc1Cl)N1CCOCC1 (stereo not given)	nt	113	nt	nt	i
CCOc1ccc(-c2[nH]ncc2-c2ccc(OC)c(OC)c2)c(O)c1	nt	67	i	i	i
CCC(=O)N=c1sc2cc([N+](=O)[O-])ccc2n1CCOC	nt	nt	i	i	i
Cc1nc2ccccc2n1CC(=O)NCc1ccccc1	nt	82.7	i	i	i
SMILES	ERp5 block	Env fusion inh	FN deposit inh	GSIS activator	PDI inh
O=C(c1cc(-c2ccccc2)nc2ccccc12)N1CCCC1	i	i	i	44.4	i
COc1cccc(S(=O)(=O)N[C@@H]2CC[C@H](CC(=O)NCc3ccc(Cl)cc3)O[C@@H]2CO)c1	i	i	i	i	nt
COc1ccc(S(=O)(=O)NC(N)=NCCc2ccc(OC)c(OC)c2)cc1C	i	i	i	i	i
COc1cccc(NC(=O)N2CC(=O)N3[C@H](C2)[C@H](c2ccc(Br)cc2)[C@@H]3CO)c1	i	nt	nt	i	nt
O=C1CN(S(=O)(=O)c2cc(Br)ccc2Br)CCN1	i	i	i	i	i
CN(C)C(=O)C[C@H]1CC[C@H]2[C@H](COc3ccc(NC(=O)C4CCCCC4)cc3C(=O)N2C)O1	nt	i	i	i	nt
